Experiment [1] addresses Cyclin-dependent kinase 4/cyclin D1 (Homo sapiens, UniProt P11802). Put plainly: Inhibition of human CDK4/GST-cyclin D1 expressed in Sf9 cells assessed as retinoblastoma GST-RB152 phosphorylation. In short, it runs like this:
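CDK4 with GST-cyclin D1 was co-expressed in Sf-9, purified on glutathione-agarose and dialysed. The substrate was GST-RB152, expressed in E. coli BL21(DE3)pLysS (4 mM IPTG, 4 h, 37 °C). The buffer was 40 mM Tris pH 7.5, 20 mM MgCl₂, 0.1 mg/mL BSA plus inhibitors and DTT. 200 ng enzyme ran 30 min at 30 °C. Kinase-Glo luminescence (ATP depletion) gave IC50.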

For experiment [2], the target named is Cyclin-dependent kinase 2 (Homo sapiens, UniProt P24941). Put plainly: Inhibition of human CDK2/GST-cyclin A expressed in Sf9 cells assessed as histone phosphorylation. In short, it runs like this: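 Sf-9 co-expressed CDK2 with GST-cyclin A, purified on glutathione-agarose and dialysed. Histone H1 was the substrate, in 40 mM Tris pH 7.5, 20 mM MgCl₂, 0.1 mg/mL BSA with phosphatase/protease inhibitors and DTT. Compounds came from 10 mM DMSO stock, serially diluted. 200 ng enzyme was incubated 30 min at 30 °C. ATP depletion was read by Kinase-Glo luminescence, and IC50 derived.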

Sequence of Cyclin-dependent kinase 4/cyclin D1 (P11802 whole entry): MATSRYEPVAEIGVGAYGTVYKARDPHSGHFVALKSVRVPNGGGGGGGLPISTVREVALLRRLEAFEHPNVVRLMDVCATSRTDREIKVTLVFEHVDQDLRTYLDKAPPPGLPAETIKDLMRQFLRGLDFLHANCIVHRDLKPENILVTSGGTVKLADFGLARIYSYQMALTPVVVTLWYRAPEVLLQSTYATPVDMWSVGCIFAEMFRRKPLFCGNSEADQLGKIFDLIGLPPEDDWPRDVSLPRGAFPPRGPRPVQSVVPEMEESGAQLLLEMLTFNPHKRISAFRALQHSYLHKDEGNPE
Sequence of Cyclin-dependent kinase 4/cyclin D1 (P24385 whole entry, further chain): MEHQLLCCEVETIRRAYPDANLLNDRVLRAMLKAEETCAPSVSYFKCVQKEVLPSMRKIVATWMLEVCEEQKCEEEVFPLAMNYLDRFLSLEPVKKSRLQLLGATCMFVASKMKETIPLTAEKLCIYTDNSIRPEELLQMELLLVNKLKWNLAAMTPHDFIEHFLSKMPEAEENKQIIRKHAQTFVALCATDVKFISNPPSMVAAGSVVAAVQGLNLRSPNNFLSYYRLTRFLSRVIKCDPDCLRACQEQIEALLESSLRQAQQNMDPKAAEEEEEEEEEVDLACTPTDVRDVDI

Usually IC50 stands for the concentration at which inhibition is half-maximal. Regarding `CN(CCc1c[nH]c2ccccc12)C(=O)c1ccc(-c2ccccc2)cc1`, the IC50 in experiment [1] was found to be 6 µM.

Consider `O=C(c1cccc(-c2ccccc2F)c1)N1CCc2c([nH]c3ccccc23)C1`, for which the IC50 came to 18 µM in experiment [1] and 335 µM in experiment [2].

As to `COc1cccc(-c2ccc(C(=O)N3CCc4c([nH]c5ccccc45)C3)cc2)c1`, the IC50 in experiment [1] is 28 µM; in experiment [2] it was 424 µM.

Consider `COc1ccccc1-c1ccc(C(=O)N2CCc3c([nH]c4ccccc34)C2)cc1`, for which the IC50 in experiment [1] was found to be 22 µM; in experiment [2], 321 µM.

`Cc1cccc(-c2ccccc2C(=O)NCCc2c[nH]c3ccccc23)c1`: the figures for the IC50 in experiment [1] and in experiment [2] were 15 µM and 406 µM, respectively.

`Cc1ccc(-c2cccc(C(=O)N3CCc4c([nH]c5ccccc45)C3)c2)cc1`: the IC50 was 24 µM in experiment [1] and 466 µM in experiment [2].

`O=C(c1ccc(-c2cccc(F)c2)cc1)N1CCc2c([nH]c3ccccc23)C1`: the IC50 in experiment [1] was 21 µM; in experiment [2], 296 µM.

Take `O=C(c1ccc(-c2ccccc2F)cc1)N1CCc2c([nH]c3ccccc23)C1`: the values for the IC50 in experiment [1] and in experiment [2] were 17 µM and 310 µM, respectively.

As to `COc1cccc(-c2ccccc2C(=O)NCCc2c[nH]c3ccccc23)c1`, the results for the IC50 in experiment [1] and in experiment [2] were 53 µM and 926 µM, respectively.

As for `COc1ccccc1-c1ccccc1C(=O)NCCc1c[nH]c2ccccc12`, the IC50 amounted to 26 µM in experiment [1] and 375 µM in experiment [2].

For `COc1cccc(-c2cccc(C(=O)N3CCc4c([nH]c5ccccc45)C3)c2)c1`, the IC50 in experiment [1] worked out at 33 µM; in experiment [2], 362 µM.

For `COc1ccccc1-c1cccc(C(=O)N2CCc3c([nH]c4ccccc34)C2)c1`, the IC50 in experiment [1] was 79 µM; in experiment [2], 1110 µM.

Regarding `O=C(NCCc1c[nH]c2ccccc12)c1ccccc1-c1cccc(F)c1`, the IC50 in experiment [1] worked out at 20 µM; in experiment [2], 417 µM.

Take `COc1ccc(-c2ccccc2C(=O)NCCc2c[nH]c3ccccc23)cc1`: the IC50 in experiment [1] worked out at 79 µM; in experiment [2], 921 µM.

In the case of `O=C(c1ccc(-c2ccc(F)cc2)cc1)N1CCc2c([nH]c3ccccc23)C1`, the IC50 in experiment [1] came to 12 µM; in experiment [2], 438 µM.

As to `CN(CCc1c[nH]c2ccccc12)C(=O)c1ccc(-c2ccncc2)cc1`, the IC50 in experiment [1] turned out to be 26 µM; in experiment [2], 92 µM.

Regarding `O=C(c1ccccc1-c1ccncc1)N1CCc2c([nH]c3ccccc23)C1`, the results for the half-maximal inhibitory concentration (IC50) in experiment [1] and in experiment [2] were 39 µM and 354 µM, respectively.

Turning to `O=C(c1ccccc1-c1ccccc1F)N1CCc2c([nH]c3ccccc23)C1`, the IC50 in experiment [1] turned out to be 19 µM; in experiment [2] it was 434 µM.

For `O=C(c1cccc(-c2ccc(F)cc2)c1)N1CCc2c([nH]c3ccccc23)C1`, the IC50 in experiment [1] was 25 µM; in experiment [2] it was 318 µM.

Consider `O=C(c1ccccc1-c1cccnc1)N1CCc2c([nH]c3ccccc23)C1`, for which the IC50 in experiment [1] was found to be 36 µM; in experiment [2], 312 µM.

`O=C(c1ccccc1-c1ccc(F)cc1)N1CCc2c([nH]c3ccccc23)C1`: the IC50 in experiment [1] turned out to be 23 µM; in experiment [2], 357 µM.

In the case of `Cc1cccc(-c2cccc(C(=O)N3CCc4c([nH]c5ccccc45)C3)c2)c1`, the values for the IC50 in experiment [1] and in experiment [2] were 11 µM and 465 µM, respectively.

Take `Cc1ccccc1-c1cccc(C(=O)N2CCc3c([nH]c4ccccc34)C2)c1`: the figures for the IC50 in experiment [1] and in experiment [2] were 75 µM and 665 µM, respectively.

Regarding `Cc1ccc(-c2ccc(C(=O)N3CCc4c([nH]c5ccccc45)C3)cc2)cc1`, the IC50 in experiment [1] was 9 µM; in experiment [2], 736 µM.

Consider `Cc1cccc(-c2ccc(C(=O)N3CCc4c([nH]c5ccccc45)C3)cc2)c1`, for which the results for the IC50 in experiment [1] and in experiment [2] were 25 µM and 405 µM, respectively.

Turning to `O=C(NCCc1c[nH]c2ccccc12)c1ccc(-c2ccc(F)cc2)cc1`, the results for the IC50 in experiment [1] and in experiment [2] were 15 µM and 764 µM, respectively.

`Cc1ccc(-c2ccc(C(=O)NCCc3c[nH]c4ccccc34)cc2)cc1`: the IC50 in experiment [1] worked out at 18 µM; in experiment [2], 816 µM.

Turning to `O=C(NCCc1c[nH]c2ccccc12)c1ccccc1-c1ccc(F)cc1`, the IC50 in experiment [1] was 38 µM; in experiment [2], 1220 µM.

`O=C(NCCc1c[nH]c2ccccc12)c1cccc(-c2ccccc2)c1`: the values for the IC50 in experiment [1] and in experiment [2] were 86 µM and 1000 µM, respectively.

As for `CN(CCc1c[nH]c2ccccc12)C(=O)c1ccc(-c2ccc(F)cc2)cc1`, the IC50 stood at 21 µM in experiment [1] and 875 µM in experiment [2].

On to `CN(CCc1c[nH]c2ccccc12)C(=O)c1ccc(-c2ccc(C(C)(C)C)cc2)cc1`, for which the concentration for half-maximal inhibition (IC50) in experiment [1] amounted to 11.2 µM; in experiment [2] it was 745 µM.

On to `CN(CCc1c[nH]c2ccccc12)C(=O)c1ccc(-c2ccc(-c3ccccc3)cc2)cc1`, for which the IC50 in experiment [1] was 35 µM; in experiment [2], 91 µM.

Regarding `CC(C)(C)c1ccc(-c2ccc(C(=O)NCCc3c[nH]c4ccccc34)cc2)cc1`, the IC50 in experiment [1] worked out at 9.2 µM; in experiment [2], 790 µM.

As for `O=C(c1cccc(-c2cccc(F)c2)c1)N1CCc2c([nH]c3ccccc23)C1`, the IC50 in experiment [1] worked out at 27 µM; in experiment [2], 611 µM.

As for `O=C(NCCc1c[nH]c2ccccc12)c1cccc(-c2cccnc2)c1`, the 50% inhibitory concentration (IC50) in experiment [1] was 30 µM; in experiment [2], 150 µM.

`Cc1cccc(-c2ccccc2C(=O)N2CCc3c([nH]c4ccccc34)C2)c1`: the IC50 worked out at 26 µM in experiment [1] and 386 µM in experiment [2].

Consider `O=C(c1ccccc1-c1cccc(F)c1)N1CCc2c([nH]c3ccccc23)C1`, for which the IC50 was 35 µM in experiment [1] and 480 µM in experiment [2].

For the compound `Cc1ccccc1-c1ccc(C(=O)N2CCc3c([nH]c4ccccc34)C2)cc1`, the IC50 in experiment [1] turned out to be 32 µM; in experiment [2], 340 µM.

Take `O=C(NCCc1c[nH]c2ccccc12)c1ccc(-c2ccccc2)cc1`: the half-inhibitory concentration (IC50) in experiment [1] came to 16 µM; in experiment [2] it was 855 µM.

As to `CC(C)(C)c1ccc(-c2ccccc2C(=O)NCCc2c[nH]c3ccccc23)cc1`, the IC50 was 38 µM in experiment [1] and 262 µM in experiment [2].

For `COc1ccc(-c2ccc(C(=O)N(C)CCc3c[nH]c4ccccc34)cc2)cc1`, the IC50 in experiment [1] was determined as 49 µM; in experiment [2] it was 289 µM.

Regarding `Cc1ccc(-c2ccc(C(=O)N(C)CCc3c[nH]c4ccccc34)cc2)cc1`, the values for the IC50 in experiment [1] and in experiment [2] were 24 µM and 70 µM, respectively.

With `COc1ccc(-c2ccc(C(=O)NCCc3c[nH]c4ccccc34)cc2)cc1`, the values for the IC50 in experiment [1] and in experiment [2] were 48 µM and 1090 µM, respectively.

As to `O=C1c2ccccc2-[n+]2ccc3c([nH]c4ccccc43)c21` [FASCAPLYSIN CHLORIDE], the IC50 in experiment [1] is 0.55 µM; in experiment [2], 500 µM.

(Values after ChEMBL document CHEMBL1155938, “Design, synthesis and biological evaluation of new tryptamine and tetrahydro-beta-carboline-based selective inhibitors of CDK4” (Bioorg Med Chem, 2008).)
